Data taken from the M2OR odorant receptor database.

Legend:
Details in all cases: stereoisomer not certain
OR5I1 (Homo sapiens) = OR5I1 (Homo sapiens) (UniProt Q13606)
Outline: (§1)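 Assay methods differ from source to source, frequently being transient luciferase assays in mammalian cell lines. For each receptor–molecule pair, the label responsive (active) applies when the original authors judged the measured signal statistically different from baseline, and non-responsive (inactive) applies otherwise.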

OR5J2 (Homo sapiens) = OR5J2 (Homo sapiens) (UniProt Q8NH18)
Outline: as §1

OR5K2 (Homo sapiens) = OR5K2 (Homo sapiens) (UniProt Q8NHB8)
Outline: as §1

OR5K2 L197M = system: OR5K2 L197M
Outline: as §1

OR5K3 (Homo sapiens) = OR5K3 (Homo sapiens) (UniProt A6NET4)
Outline: as §1

OR5K4 (Homo sapiens) = OR5K4 (Homo sapiens) (UniProt A6NMS3)
Outline: as §1

OR5L1 (Homo sapiens) = OR5L1 (Homo sapiens) (UniProt Q8NGL2)
Outline: as §1

OR5L2 (Homo sapiens) = OR5L2 (Homo sapiens) (UniProt Q8NGL0)
Outline: as §1

OR5M1 (Homo sapiens) = OR5M1 (Homo sapiens) (UniProt Q8NGP8)
Outline: as §1

Measured: odorant receptor agonist call

OR5L1 (Homo sapiens), sequence (Q8NGL2 whole entry): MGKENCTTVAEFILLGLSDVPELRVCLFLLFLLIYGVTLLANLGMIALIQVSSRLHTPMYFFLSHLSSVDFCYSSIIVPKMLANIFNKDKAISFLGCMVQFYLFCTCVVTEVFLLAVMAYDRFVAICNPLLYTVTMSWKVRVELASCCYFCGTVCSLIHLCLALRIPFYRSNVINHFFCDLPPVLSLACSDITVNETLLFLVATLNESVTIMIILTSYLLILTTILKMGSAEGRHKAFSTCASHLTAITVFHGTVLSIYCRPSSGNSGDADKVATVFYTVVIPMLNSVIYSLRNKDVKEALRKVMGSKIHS
OR5K3 (Homo sapiens), sequence (A6NET4 whole entry): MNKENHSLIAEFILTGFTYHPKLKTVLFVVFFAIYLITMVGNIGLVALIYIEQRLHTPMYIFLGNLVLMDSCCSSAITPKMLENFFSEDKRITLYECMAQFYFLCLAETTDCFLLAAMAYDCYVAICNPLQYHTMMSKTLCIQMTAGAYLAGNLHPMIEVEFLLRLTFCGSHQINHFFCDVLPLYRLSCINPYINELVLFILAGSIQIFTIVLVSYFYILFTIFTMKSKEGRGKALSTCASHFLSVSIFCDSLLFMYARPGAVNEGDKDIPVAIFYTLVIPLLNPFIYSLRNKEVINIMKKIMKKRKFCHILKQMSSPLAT
OR5I1 (Homo sapiens), sequence (Q13606 whole entry): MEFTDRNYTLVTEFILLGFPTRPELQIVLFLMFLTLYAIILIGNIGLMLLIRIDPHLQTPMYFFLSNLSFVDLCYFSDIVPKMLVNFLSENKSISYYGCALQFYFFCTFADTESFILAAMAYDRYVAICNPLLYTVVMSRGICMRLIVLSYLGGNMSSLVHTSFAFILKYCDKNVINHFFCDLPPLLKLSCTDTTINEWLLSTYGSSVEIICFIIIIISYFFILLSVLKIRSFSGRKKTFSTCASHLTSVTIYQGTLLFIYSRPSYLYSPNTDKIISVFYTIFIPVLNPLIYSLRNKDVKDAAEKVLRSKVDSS
OR5K4 (Homo sapiens), sequence (A6NMS3 whole entry): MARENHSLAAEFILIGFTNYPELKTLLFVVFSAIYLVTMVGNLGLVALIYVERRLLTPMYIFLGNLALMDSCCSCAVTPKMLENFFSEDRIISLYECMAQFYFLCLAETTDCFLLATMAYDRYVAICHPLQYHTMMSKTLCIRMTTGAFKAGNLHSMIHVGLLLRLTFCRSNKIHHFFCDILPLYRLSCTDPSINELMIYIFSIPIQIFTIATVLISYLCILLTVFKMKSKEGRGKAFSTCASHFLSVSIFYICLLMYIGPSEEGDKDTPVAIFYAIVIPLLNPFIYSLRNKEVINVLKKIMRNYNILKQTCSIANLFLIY
OR5K2 (Homo sapiens), sequence (Q8NHB8 whole entry): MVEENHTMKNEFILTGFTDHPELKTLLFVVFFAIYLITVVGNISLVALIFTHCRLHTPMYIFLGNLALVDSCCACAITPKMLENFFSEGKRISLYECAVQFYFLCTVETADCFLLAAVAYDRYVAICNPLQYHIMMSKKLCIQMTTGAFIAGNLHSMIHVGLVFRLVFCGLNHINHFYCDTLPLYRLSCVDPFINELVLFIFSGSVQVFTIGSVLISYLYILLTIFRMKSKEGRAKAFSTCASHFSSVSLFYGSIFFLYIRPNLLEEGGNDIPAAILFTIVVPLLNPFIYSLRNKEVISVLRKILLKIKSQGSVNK
OR5J2 (Homo sapiens), sequence (Q8NH18 whole entry): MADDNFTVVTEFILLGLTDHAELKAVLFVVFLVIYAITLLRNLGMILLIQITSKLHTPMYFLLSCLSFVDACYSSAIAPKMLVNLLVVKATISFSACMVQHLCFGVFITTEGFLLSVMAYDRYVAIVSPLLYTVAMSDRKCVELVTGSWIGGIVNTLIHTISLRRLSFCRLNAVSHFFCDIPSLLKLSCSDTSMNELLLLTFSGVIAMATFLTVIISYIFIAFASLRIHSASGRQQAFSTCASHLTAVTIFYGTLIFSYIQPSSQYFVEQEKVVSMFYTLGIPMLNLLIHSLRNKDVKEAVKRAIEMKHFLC
OR5M1 (Homo sapiens), sequence (Q8NGP8 whole entry): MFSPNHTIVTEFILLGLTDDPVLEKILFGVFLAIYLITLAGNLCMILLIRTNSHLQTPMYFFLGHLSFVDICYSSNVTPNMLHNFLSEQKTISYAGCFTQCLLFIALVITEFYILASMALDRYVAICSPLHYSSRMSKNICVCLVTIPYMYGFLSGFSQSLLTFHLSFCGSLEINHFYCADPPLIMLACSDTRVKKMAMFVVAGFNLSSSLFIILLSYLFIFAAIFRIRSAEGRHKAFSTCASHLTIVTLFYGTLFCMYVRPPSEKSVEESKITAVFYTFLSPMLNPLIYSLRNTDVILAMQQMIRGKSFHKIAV
OR5L2 (Homo sapiens), sequence (Q8NGL0 whole entry): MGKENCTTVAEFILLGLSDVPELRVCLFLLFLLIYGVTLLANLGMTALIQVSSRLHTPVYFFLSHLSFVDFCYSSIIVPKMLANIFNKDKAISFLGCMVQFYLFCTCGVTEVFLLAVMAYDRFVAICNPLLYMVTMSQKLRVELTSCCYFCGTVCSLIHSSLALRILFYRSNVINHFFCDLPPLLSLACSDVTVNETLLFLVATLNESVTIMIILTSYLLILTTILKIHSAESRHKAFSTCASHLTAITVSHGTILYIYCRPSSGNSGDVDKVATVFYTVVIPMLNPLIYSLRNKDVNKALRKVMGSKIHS
OR5K2 L197M, sequence (as listed by the source, stated change not applied): as the sequence (Q8NHB8 whole entry) above, with L197M counted along it

C=CCOC(=O)Cc1ccccc1
inactive: OR5I1 (Homo sapiens) | OR5J2 (Homo sapiens) | OR5K2 (Homo sapiens) | OR5K2 L197M | OR5K3 (Homo sapiens) | OR5K4 (Homo sapiens) | OR5L1 (Homo sapiens) | OR5L2 (Homo sapiens) | OR5M1 (Homo sapiens)

Cc1c([N+](=O)[O-])c(C)c([N+](=O)[O-])c(C(C)(C)C)c1[N+](=O)[O-]
inactive: OR5I1 (Homo sapiens) | OR5J2 (Homo sapiens) | OR5K2 (Homo sapiens) | OR5K3 (Homo sapiens) | OR5K4 (Homo sapiens) | OR5L1 (Homo sapiens) | OR5M1 (Homo sapiens)
